pEC50: −log10 of the molar value. The source made the active and inactive calls. The rule behind the calls is not given here.
Columns and labels:
[1] = molecular target: T1, Vitamin D3 receptor (Homo sapiens) (UniProt P11473); test: Agonist activity at human VDR expressed in human HCT116 cells assessed as induction of recruitment of SRC-1 at 20 to 40 uM after 24 hrs by mammalian two hybrid system based luciferase reporter gene assay; type: cell-based; conditions: HCT-116
T1 sequence (whole entry): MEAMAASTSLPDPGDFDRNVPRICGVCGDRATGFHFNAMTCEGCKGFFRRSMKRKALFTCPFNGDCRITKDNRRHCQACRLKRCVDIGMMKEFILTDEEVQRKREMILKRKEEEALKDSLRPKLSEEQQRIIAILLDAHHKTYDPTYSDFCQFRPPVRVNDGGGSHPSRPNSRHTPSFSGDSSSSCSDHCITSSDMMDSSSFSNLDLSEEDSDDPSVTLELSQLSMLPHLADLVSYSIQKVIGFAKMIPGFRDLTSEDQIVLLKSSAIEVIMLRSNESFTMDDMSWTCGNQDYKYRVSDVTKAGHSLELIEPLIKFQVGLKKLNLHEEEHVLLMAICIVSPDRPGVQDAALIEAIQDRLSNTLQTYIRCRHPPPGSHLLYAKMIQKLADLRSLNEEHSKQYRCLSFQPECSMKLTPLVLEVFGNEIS
Procedure, shortened: (§1)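 M2H in HCT-116 used a VDR-AD prey with an SRC-1-BD or DRIP205-BD bait (50 ng each), 250 ng pFR-luc and 20 ng pRL-null per well. Cells were treated with 3.75 x 10^-5 M compound, 10^-10 M 1,25D or DMSO for 24 h. Firefly luciferase was normalized to Renilla. Duplicate experiments, triplicate samples, SD.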

Vitamin D3 receptor = molecular target: T2, Vitamin D3 receptor (Homo sapiens, UniProt P11473); test: Agonist activity at human VDR expressed in human HCT116 cells co-expressing VDRE assessed as XDR3 transcriptional activity after 24 hrs by luciferase reporter gene assay; type: cell-based, HCT-116
T2 sequence (P11473 whole entry): T1 sequence (whole entry)
Procedure, shortened: (§2)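 HCT-116 cells were transfected with a firefly luciferase plasmid holding two copies of the CYP3A4 XDR3 VDRE, plus a Renilla control. From 18 h post-transfection they were exposed to 3.75 x 10^-5 M compound, 10^-10 M 1,25D or DMSO in complete medium for 24 h. Dual-luciferase firefly/Renilla ratio. Three independent experiments, triplicate wells, mean ± SD.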

[2] = molecular target: T1, Vitamin D3 receptor (Homo sapiens); test: Agonist activity at human VDR expressed in human HCT116 cells assessed as induction of recruitment of DRIP205 at 20 to 40 uM after 24 hrs by mammalian two hybrid system based luciferase reporter gene assay; type: cell-based; conditions: HCT-116; procedure, shortened: as §1
[3] = molecular target: T1, Vitamin D3 receptor (Homo sapiens); test: Agonist activity at human VDR expressed in human HCT116 cells assessed as CYP24A1 transcriptional activity at 20 to 40 uM after 24 hrs by luciferase reporter gene assay; type: cell-based; conditions: HCT-116
Procedure, shortened: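 HCT-116 cells (DMEM, 10% FBS, 37 °C, 5% CO2) plated at 90,000 cells/well ~24 h before transfection with a firefly luciferase reporter carrying the natural human CYP24A1 promoter (2 VDREs) plus Renilla control. Treated 18 h after transfection with 3.75 x 10^-5 M compound, 10^-10 M 1,25D or DMSO for 24 h. Read-out is dual luciferase, firefly/Renilla x10,000. Triplicate wells.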

[4] = molecular target: T1, Vitamin D3 receptor (Homo sapiens); test: Agonist activity at human VDR expressed in human HCT116 cells co-expressing VDRE assessed as XDR3 transcriptional activity at 20 to 40 uM after 24 hrs by luciferase reporter gene assay; type: cell-based; conditions: HCT-116; procedure, shortened: as §2
[5] = molecular target: T3, Retinoic acid receptor RXR-alpha (Homo sapiens) (UniProt P19793); test: Induction of RXRalpha-AD/RXRalpha-BD (unknown origin) homodimerization expressed in human HCT116 cells at 20 to 40 uM after 24 hrs by luciferase reporter gene assay; type: cell-based; conditions: HCT-116
T3 sequence (whole entry): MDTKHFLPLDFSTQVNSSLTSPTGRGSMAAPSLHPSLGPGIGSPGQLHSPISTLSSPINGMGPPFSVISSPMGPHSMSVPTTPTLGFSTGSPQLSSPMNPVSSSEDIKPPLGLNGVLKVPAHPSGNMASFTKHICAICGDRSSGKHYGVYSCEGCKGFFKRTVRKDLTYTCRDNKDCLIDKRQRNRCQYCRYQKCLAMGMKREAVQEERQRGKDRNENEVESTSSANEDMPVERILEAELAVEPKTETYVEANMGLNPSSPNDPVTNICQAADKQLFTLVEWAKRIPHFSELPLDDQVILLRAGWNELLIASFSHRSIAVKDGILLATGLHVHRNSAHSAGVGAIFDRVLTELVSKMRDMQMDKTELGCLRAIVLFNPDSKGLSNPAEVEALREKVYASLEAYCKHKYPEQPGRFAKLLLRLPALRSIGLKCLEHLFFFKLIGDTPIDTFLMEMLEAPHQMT
Procedure, shortened: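 RXR–RXR homodimerization was measured by M2H in HCT-116 cells transfected with RXRα-AD prey, RXRα-BD bait, pFR-luc and Renilla control. […] Firefly luciferase was normalized to Renilla. Three independent experiments, triplicate samples, SD.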

SMILES | Activity [1] | pEC50 (Vitamin D3 receptor) | Activity [2] | Activity [3] | Activity [4] | Activity [5]
O=C(/C=C(\O)CCc1ccc(O)cc1F)CCc1ccc(O)cc1F |  |  |  | inactive | inactive | 
O=C(/C=C(O)/C=C/c1ccc(O)c(OC(F)(F)F)c1)/C=C/c1ccc(O)c(OC(F)(F)F)c1 | Active |  | Active | Active | Active | Active
O=C(/C=C(O)/C=C/c1ccc(O)c(Cl)c1)/C=C/c1ccc(O)c(Cl)c1 |  |  |  | Active | Active | Active
COc1cc(CCC(=O)/C=C(\O)CCc2ccc(O)c(OC)c2)ccc1O |  |  |  |  | Active | 
O=C(/C=C(O)/C=C/c1ccc(O)c(Br)c1)/C=C/c1ccc(O)c(Br)c1 |  |  |  | Active | Active | Active

Next, values leading:

Activity [1] | pEC50 (Vitamin D3 receptor) | Activity [2] | Activity [3] | Activity [4] | Activity [5] | SMILES
Active | 4.70 | Active | Active |  |  | COc1cc(/C=C/C(=O)CC(=O)/C=C/c2ccc(O)c(OC)c2)ccc1O [CURCUMIN]
 |  |  | inactive | inactive |  | O=C(/C=C(O)/C=C/c1ccc(O)cc1F)/C=C/c1ccc(O)cc1F
 |  |  |  | Active |  | COc1cc(/C=C/C(=O)/C=C(O)/C=C/c2cc(F)c(O)c(OC)c2)cc(F)c1O
Active |  | Active | Active | Active | Active | COc1cc(/C=C/C(=O)/C=C(O)/C=C/c2cc(Br)c(O)c(OC)c2)cc(Br)c1O
 |  |  | Active | Active | Active | COc1cc(/C=C/C(=O)/C=C(O)/C=C/c2cc(Cl)c(O)c(OC)c2)cc(Cl)c1O
 |  |  | inactive | inactive |  | COc1cc(CCC(=O)/C=C(\O)CCc2cc(F)c(O)c(OC)c2)cc(F)c1O
Active |  | Active | Active | Active | Active | COc1cc(/C=C/C(=O)/C=C(O)/C=C/c2cc(I)c(O)c(OC)c2)cc(I)c1O
